Bioassay records deposited in PubChem BioAssay by several laboratories.
Gli-Sufu antag: Gli-Sufu pathway antagonists, primary screen, luciferase luminescence, Sufu-KO-LIGHT cells, uHTS. inhibition, % at 5 µM. AID 588413, 2011. Sufu-KO-LIGHT fibroblasts, Gli luciferase reporter luminescence. hit rate 0.74% among 340,000;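 active means inhibition above about 55%, limit read from the data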
697 NFkB inh: inhibitors of PMA/ionomycin-induced NF-kB reporter, 697 cells, primary screen, B-cell NF-kB inhibitor project, cell-based, luminescence, uHTS; hit rate 0.33% among 330,000; AID 435022, 2010; 697 B-cell NF-kB luciferase reporter, 16 h; inhibition, % at 4 µM; in the data active means inhibition above about 35%
XBP1 UPR activ: activators of adaptive XBP1 UPR arm, primary screen, cell-based, CHO-XBP1 luciferase reporter, luminescence, uHTS | hit rate 0.33% among 330,000 | activation, % at 20 µM | AID 463104, 2010 | IRE1-XBP1 UPR activation; percent of tunicamycin response, DMSO as zero;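 active means versus positive control, 20 µM dose yields 30% or more activation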
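Material: CHO cell line with stable XBP1 luciferase reporter; schedule: 16-18 h cell attachment at 37 °C, then 6 h compound exposure; signal: glow luminescence from Steady-Glo reagent; medium: serum-containing F12 medium, 10% FBS; benchmarks: tunicamycin 10 µg/mL and vehicle-only wells; read-out: percent activation relative to tunicamycin reference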
CHOP inhibitor: inhibitors of CHOP promoter induction, primary screen, cell-based, unfolded protein response, luciferase reporter; hit rate 3.8% among 220,000; AID 2732, 2010; CHO-K1 CHOP-promoter luciferase, tunicamycin-induced, 15-18 h; inhibition, % at 10 µM;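 active means compounds that reduced the stress-induced luciferase reporter signal by more than about 70% of percent inhibition, limit read from the data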
Jurkat NFkB inh: inhibitors of induced NF-kB luciferase reporter, primary screen, TCR NF-kB activation inhibitor project, cell-based, luminescence, uHTS; hit rate 0.53% among 330,000; AID 435003, 2010; Jurkat, PMA/ionomycin-induced NF-kB luciferase reporter; inhibition, % at 4 µM; in the data active means inhibition above about 50%
UPR CHOP act: activators of apoptotic CHOP UPR arm, primary screen, cell-based, CHO-CHOP luciferase reporter, luminescence, uHTS; AID 449763, 2010; activation, % at 10 µM; UPR activation; percent of tunicamycin response over DMSO baseline; hit rate 0.34% among 330,000;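 active means at 10 µM dose, activation of 40% or more, normalized to positive control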
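System: CHO-CHOP luciferase reporter cell line; amount: 500 cells/well; buffer or medium: F12 medium containing 10% fetal bovine serum; incubation: 6 h compound exposure at 37 °C after overnight seeding; measured by: luciferase luminescence after 10 min with Steady-Glo reagent; evaluation: % reporter activation, DMSO baseline versus tunicamycin full activation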
Hits are given with their value; - = inactive; . = not tested or not shown. Compounds with a hit are over-represented: about 3.9% of the library has one in this group of screens.

SMILES	Gli-Sufu antag	697 NFkB inh	XBP1 UPR activ	CHOP inhibitor	Jurkat NFkB inh	UPR CHOP act
CCOc1ccc(Nc2nc(NCC(=O)O)nc(N)c2[N+](=O)[O-])cc1	-	-	-	.	-	-
Cc1ccc(-c2nnc3n2N=C(c2ccc(Br)cc2)CS3)cc1	-	-	-	89	-	-
O=C(COC(=O)CNC(=O)c1ccc(Cl)cc1Cl)NC1CCCCC1	-	-	-	.	-	-
N#Cc1ccc(CN2CCN(C(=O)CN3C(=O)NC4(CCCC4)C3=O)CC2)cc1	-	-	-	.	-	-
COC(=O)c1cc(N=Nc2sc(N)nc2C)cc(C(=O)OC)c1	-	-	-	80	-	-
C[C@H](NS(=O)(=O)c1c(Cl)cccc1Cl)C(=O)NNC(=O)COc1ccccc1F	-	-	-	.	-	-
Cc1ccc(Cl)cc1N1CCN(C(=O)c2cc3c(=O)[nH]c4ccccc4c3n2C)CC1	-	-	-	94	-	-
COc1ccc(NS(=O)(=O)c2cccc(C(=O)N(C)Cc3ccc(SC)cc3)c2)cc1	-	-	-	.	-	-
COc1cc2nc(Cl)nc(N3CCCCC3)c2cc1OC	-	-	-	-	-	-
COc1ccc(N=C2C(=O)N3c4c(cccc42)C(C)=CC3(C)C)cc1	-	-	-	79	-	-
O=C(COc1ccc2c3c(c(=O)oc2c1)CCCC3)NCCN1CCOCC1	-	-	-	.	-	-
CC1=NN(c2ccccc2)C(=O)/C1=C\c1cn(-c2ccccc2)nc1C	-	-	-	-	-	-
COc1ccc(NS(=O)(=O)c2cc(C(=O)N(C)CCc3ccccn3)ccc2Cl)cc1	-	.	.	.	.	.
CCOC(=O)c1ccccc1NC(=O)COC(=O)CCC1CCCC1	-	-	-	.	-	-
Cc1ccc(C(C)C)c(OCC(=O)N/N=C/c2cccn2C)c1	-	-	-	95.9	-	-
CC(=O)c1ccc(N/C=C/C(=O)c2ccc(Br)cc2)cc1	-	-	-	.	-	-
O=C1N[C@H](Cc2ccccc2)COC(=O)[C@H](Cc2ccc(F)cc2)CC/C=C/C[C@@H]1CC(=O)N(CCO)Cc1ccccc1	-	-	-	.	-	-
CCc1ccc(NC(=O)Cn2cc([N+](=O)[O-])nc2C)cc1	-	-	-	.	-	-
Cc1nn(-c2ccccc2)c2nc(-c3ccncc3)cc(C(=O)NCc3ccco3)c12	-	-	-	71.5	-	-
COc1cccc(-c2cc(N)nn2C(=O)Nc2ccc(Cl)cc2)c1	-	-	-	95	-	-
NC(=O)c1ccc(C(F)(F)F)n(Cc2ccccc2Cl)c1=O	-	-	-	92	-	-
Cc1ccc2c(c1)C=CC(C)N2C(=O)c1ccccc1 (configuration not stated)	-	-	-	-	-	-
O=C(Nc1nnc(-c2ccc3c(c2)CCCC3)o1)C1CCCCC1	-	-	-	84.5	-	-
CCCCCCCCNC(=O)CCNC(=O)c1ccc(C(C)(C)C)cc1	-	-	-	92.6	-	-
CCC(CO)(CO)N(CC(=O)Nc1ccc(OC)cc1)CC(=O)Nc1ccc(OC)cc1	-	-	-	.	-	-
SMILES	Gli-Sufu antag	697 NFkB inh	XBP1 UPR activ	CHOP inhibitor	Jurkat NFkB inh	UPR CHOP act
Cc1ccc(S(=O)(=O)N2CCOC2CNC(=O)C(=O)NCCN(C)C)cc1 (configuration not stated)	-	-	-	.	-	-
COc1ccc(NC(=O)CC2C(=O)N(c3ccc(Cl)cc3)C(=S)N2NC(=O)c2cccc(F)c2)cc1 (configuration not stated)	-	-	-	83.7	-	-
Cc1cccc(C)c1OCC(O)CN(Cc1ccccc1O)C1CCCCC1 (configuration not stated)	-	-	-	85	-	-
CCC(=O)Nc1sc(C(=O)Nc2ccccc2F)c(C)c1C(=O)OC	-	-	-	-	-	-
O=C(NC(=S)NCc1ccccc1)C1CCCCC1	-	-	-	89	-	-
CCCCn1c(=N)n(CC(O)COc2ccc(C)cc2)c2ccccc21 (configuration not stated)	-	-	-	72.0	-	-
Cc1cc(Cl)ccc1Oc1ccc(C(N)=O)cc1[N+](=O)[O-]	-	-	-	81	-	-
COc1cccc(NC(=O)Nc2ccc(C(C)(C)C)cc2)c1	-	-	-	92.9	-	-
COc1ccccc1CNC(=O)C1CCN(S(=O)(=O)c2ccc3nc4c(c(C(=O)O)c3c2)CCCC4)CC1	-	-	-	.	-	-
CCN1C(=O)[C@H]2[C@@H](c3ccc(C)cc3)N3C(=O)N(c4ccc(OC)cc4)C(=O)[C@@]3(C)[C@H]2C1=O	-	-	-	.	-	-
CC(CNc1ccc(Cl)cc1)(CNc1ccc(Cl)cc1)[N+](=O)[O-]	-	.	.	.	.	.
O=C(Nc1nnc(-c2ccc3c(c2)CCCC3)o1)c1ccc(Cl)cc1Cl	-	-	-	98.2	-	-
COC(=O)c1sc(NC(C)=O)c(C(=O)OC)c1C	-	-	-	-	-	-
COC(=O)CSc1c(-c2ccccc2)c2cc(Cl)ccc2[nH]c1=O	-	-	-	80	-	-
C=CCSc1nc(Oc2ccccc2)c2sccc2n1	-	-	-	72.4	-	-
O=C(Nc1ccc2c(c1)C(=O)N(CC1CCCO1)C2=O)c1cccc(Br)c1 (configuration not stated)	-	-	-	73	-	-
CCN(CC)c1ccc2cc(C(C)=O)c(=O)oc2c1	-	-	-	-	-	-
Cc1cc2ccccn2c1C(=O)c1ccc(N/N=C/c2ccc(C(=O)O)cc2)c([N+](=O)[O-])c1	-	.	.	103	.	.
COc1ccc(S(=O)(=O)n2nc(OC(=O)C3CCCCC3)cc2N)cc1	-	-	-	74	-	-
CSc1nnc(CSCc2ccc(Cl)cc2Cl)n1-c1ccccc1	-	-	-	79	-	-
COc1ccc([C@@]23Oc4cc(OC)cc(OC)c4[C@]2(O)[C@H](O)[C@H](C(=O)N(C)C)[C@H]3c2ccccc2)cc1	76.8	.	.	.	.	.
O=C(Nc1nnc(-c2ccc3c(c2)CCCC3)o1)c1c(F)cccc1F	-	-	-	-	-	-
c1ccc(-c2noc(CN3CCN(C(c4ccccc4)c4ccccc4)CC3)n2)cc1	-	-	-	-	-	-
CCC(C)Sc1nnc(CNC(=O)C23CC4CC(CC(C4)C2)C3)n1C1CCCCC1 (configuration not stated)	-	-	-	94.8	-	-
CN1CCN(C(=O)c2ccccc2NC(=O)c2sc3ccccc3c2Cl)CC1	-	-	-	.	-	-
CCOc1cc(/C=N\NC(=O)c2ccc(C)nc2)ccc1OC(=O)c1ccc(F)cc1	-	-	-	.	-	-
